Results published in ChEMBL document CHEMBL3421560, “Search for factors affecting antibacterial activity and toxicity of 1,2,4-triazole-ciprofloxacin hybrids” (Eur J Med Chem, 2015).
≈ marks a conversion by molar mass, not a printed value.

Assays:
DNA gyrase = DNA gyrase (Escherichia coli, UniProt P0AES4+P0AES6); test: Inhibition of Escherichia coli DNA gyrase after 1 hr by agarose gel electrophoresis; format: protein-complex assay
[1] = Inhibition of Escherichia coli DNA topoisomerase 4 using kDNA as substrate after 1 hr by agarose gel electrophoresis
Outline: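 E. coli topoisomerase IV decatenation kit: kDNA (0.5 µg) with 1 U enzyme in supplied buffer plus varying compound levels, 37 °C for 1 h. Stopped as for the gyrase assay, then 1% agarose in TAE, 1.5 h at 80 V, ethidium bromide. IC50 = concentration blocking 50% conversion to decatenated minicircles, by gel densitometry.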

Klebsiella pneumoniae = test: Antimicrobial activity against Klebsiella pneumoniae ATCC 13883 after 18 hrs by broth microdilution method; format: functional; settings: ATCC 13883, 18 h
Staphylococcus aureus [2] = test: Antimicrobial activity against Staphylococcus aureus Microbank 14001 after 18 hrs by broth microdilution method; format: functional; settings: Microbank 14001, 18 h
Staphylococcus aureus [3] = test: Ratio of MBC for methicillin-susceptible Staphylococcus aureus ATCC 25923 to MIC for methicillin-susceptible Staphylococcus aureus ATCC 25923; format: functional
Outline: (§1)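 MBC taken as lowest concentration giving >99.9% CFU reduction of the initial inoculum; value is MBC divided by MIC for the same strain.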

Proteus mirabilis = test: Antimicrobial activity against Proteus mirabilis ATCC 12453 after 18 hrs by broth microdilution method; format: functional; settings: ATCC 12453, 18 h
Micrococcus luteus = test: Antimicrobial activity against Micrococcus luteus ATCC 10240 after 18 hrs by broth microdilution method; format: functional; settings: ATCC 10240, 18 h
Pseudomonas aeruginosa [4] = test: Antimicrobial activity against Pseudomonas aeruginosa ATCC 9027 after 18 hrs by broth microdilution method; format: functional; settings: ATCC 9027, 18 h
Staphylococcus aureus [5] = test: Ratio of MBC for Staphylococcus aureus Microbank 14001 to MIC for Staphylococcus aureus Microbank 14001; format: functional; outline: as §1
Bacillus cereus = test: Antimicrobial activity against Bacillus cereus ATCC 10876 after 18 hrs by broth microdilution method; format: functional; settings: ATCC 10876, 18 h
Staphylococcus aureus [6] = test: Antimicrobial activity against methicillin-susceptible Staphylococcus aureus ATCC 25923 after 18 hrs by broth microdilution method; format: functional; settings: ATCC 25923, 18 h
Bacillus subtilis = test: Antimicrobial activity against Bacillus subtilis […] after 18 hrs by broth microdilution method; format: functional
Staphylococcus aureus [7] = test: Ratio of vancomycin MIC to compound MIC for Staphylococcus aureus Microbank 14001; format: functional
Staphylococcus aureus [8] = test: Ratio of MBC for methicillin-susceptible Staphylococcus aureus ATCC 6538 to MIC for methicillin-susceptible Staphylococcus aureus ATCC 6538; format: functional; outline: as §1
Staphylococcus aureus [9] = test: Antimicrobial activity against methicillin-susceptible Staphylococcus aureus ATCC 6538 after 18 hrs by broth microdilution method; format: functional; settings: ATCC 6538, 18 h
[10] = tested on: Staphylococcus epidermidis; test: Antimicrobial activity against Staphylococcus epidermidis ATCC 12228 after 18 hrs by broth microdilution method; format: functional; settings: ATCC 12228, 18 h
Escherichia coli = test: Antimicrobial activity against Escherichia coli ATCC 25922 after 18 hrs by broth microdilution method; format: functional; settings: ATCC 25922, 18 h
HEK293 = test: Cytotoxicity against HEK293 cells after 72 hrs by MTT assay; format: cell-based; settings: Homo sapiens, HEK293, 48 h; in the assay text read “48 hrs” for “72 hrs”
Outline: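 HEK-293 (ATCC CRL-1573) in MEM with 10% FBS plus penicillin/streptomycin, seeded 3 x 10^5 cells/well, 24 h at 37 °C, 5% CO2. Treated with compounds diluted from 50 mg/mL DMSO stock into medium with 2% FBS for 48 h. Viability by MTT formazan readout; EC50 relative to control cells, mean ± SD of three independent experiments.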

Staphylococcus aureus [11] = test: Ratio of ciprofloxacin MIC to compound MIC for methicillin-susceptible Staphylococcus aureus ATCC 6538; format: functional
Pseudomonas aeruginosa [12] = test: Ratio of ciprofloxacin MIC to compound MIC for Pseudomonas aeruginosa ATCC 9027; format: functional
Staphylococcus aureus [13] = test: Ratio of ciprofloxacin MIC to compound MIC for methicillin-susceptible Staphylococcus aureus ATCC 25923; format: functional

| Compound | IC50 (DNA gyrase) [µM] | IC50 [1] [µM] | MIC (Klebsiella pneumoniae) [µM] | MIC (Staphylococcus aureus [2]) [µM] | Ratio (Staphylococcus aureus [3]) | MIC (Proteus mirabilis) [µM] | MIC (Micrococcus luteus) [µM] | MIC (Pseudomonas aeruginosa [4]) [µM] | Ratio (Staphylococcus aureus [5]) | MIC (Bacillus cereus) [µM] | MIC (Staphylococcus aureus [6]) [µM] | MIC (Bacillus subtilis) [µM] | Ratio (Staphylococcus aureus [8]) | MIC (Staphylococcus aureus [9]) [µM] | MIC [10] [µM] | MIC (Escherichia coli) [µM] | EC50 (HEK293) [µM] | Ratio (Staphylococcus aureus [11]) | further results |
| --- | --- | --- | --- | --- | --- | --- | --- | --- | --- | --- | --- | --- | --- | --- | --- | --- | --- | --- | --- |
| O=C(O)c1cn(C2CC2)c2cc(N3CCN(Cn4nc(-c5cccc(O)c5)n(-c5cccc(I)c5)c4=S)CC3)c(F)cc2c1=O | 9.78 | 78.1 |  |  |  |  |  |  |  |  |  |  |  |  |  |  |  |  |  |
| O=C(O)c1cn(C2CC2)c2cc(N3CCN(Cn4nc(-c5cccc(O)c5)n(-c5cc(Cl)cc(Cl)c5)c4=S)CC3)c(F)cc2c1=O | 6.05 | 78.7 |  |  |  |  |  |  |  |  |  |  |  |  |  |  |  |  |  |
| CCCc1nn(CN2CCN(c3cc4c(cc3F)c(=O)c(C(=O)O)cn4C3CC3)CC2)c(=S)n1-c1cccc(I)c1 | 6.28 | 155 |  |  |  |  |  |  |  |  |  |  |  |  |  |  |  |  |  |
| O=C(O)c1cn(C2CC2)c2cc(N3CCN(Cn4nc(-c5ccccc5O)n(Cc5ccc(F)cc5)c4=S)CC3)c(F)cc2c1=O |  |  | 0.093 (≈ 0.06 µg/mL) | 0.046 (≈ 0.0297 µg/mL) | <=4 | 0.023 (≈ 0.0148 µg/mL) | 0.76 (≈ 0.49 µg/mL) | 0.046 (≈ 0.0297 µg/mL) | <=4 | 0.093 (≈ 0.06 µg/mL) | 0.76 (≈ 0.49 µg/mL) | 0.011 (≈ 0.00709 µg/mL) | <=4 | 0.19 (≈ 0.122 µg/mL) | 0.046 (≈ 0.0297 µg/mL) | 0.011 (≈ 0.00709 µg/mL) |  |  | Ratio (Staphylococcus aureus [7]): 15 |
| COc1ccc(Cn2c(-c3ccccc3O)nn(CN3CCN(c4cc5c(cc4F)c(=O)c(C(=O)O)cn5C4CC4)CC3)c2=S)cc1 |  |  | 0.023 (≈ 0.0151 µg/mL) | 0.091 (≈ 0.0598 µg/mL) | <=4 | 0.023 (≈ 0.0151 µg/mL) | 1.49 (≈ 0.979 µg/mL) | 0.023 (≈ 0.0151 µg/mL) | <=4 | 0.091 (≈ 0.0598 µg/mL) | 0.36 (≈ 0.236 µg/mL) | 0.011 (≈ 0.00722 µg/mL) | <=4 | 0.091 (≈ 0.0598 µg/mL) | 0.046 (≈ 0.0302 µg/mL) | 0.011 (≈ 0.00722 µg/mL) | 78.7 | 8 | Ratio (Pseudomonas aeruginosa [12]): 31 |
| O=C(O)c1cn(C2CC2)c2cc(N3CCN(Cn4nc(-c5cccc(O)c5)n(Cc5ccc(F)cc5)c4=S)CC3)c(F)cc2c1=O |  |  | 0.046 (≈ 0.0297 µg/mL) | 0.37 (≈ 0.239 µg/mL) | <=4 | 0.006 (≈ 0.00387 µg/mL) | 0.76 (≈ 0.49 µg/mL) | 0.093 (≈ 0.06 µg/mL) | <=4 | 0.093 (≈ 0.06 µg/mL) | 0.37 (≈ 0.239 µg/mL) | 0.023 (≈ 0.0148 µg/mL) | <=4 | 0.093 (≈ 0.06 µg/mL) | 0.19 (≈ 0.122 µg/mL) | 0.006 (≈ 0.00387 µg/mL) | 69.5 | 8 |  |
| COc1ccc(Cn2c(-c3cccc(O)c3)nn(CN3CCN(c4cc5c(cc4F)c(=O)c(C(=O)O)cn5C4CC4)CC3)c2=S)cc1 |  |  | 0.091 (≈ 0.0598 µg/mL) | 0.046 (≈ 0.0302 µg/mL) | <=4 | 0.023 (≈ 0.0151 µg/mL) | 1.49 (≈ 0.979 µg/mL) | 0.18 (≈ 0.118 µg/mL) | <=4 | 0.18 (≈ 0.118 µg/mL) | 0.18 (≈ 0.118 µg/mL) | 0.091 (≈ 0.0598 µg/mL) | <=4 | 0.091 (≈ 0.0598 µg/mL) | 0.091 (≈ 0.0598 µg/mL) | 0.011 (≈ 0.00722 µg/mL) | 62.9 | 8 | Ratio (Staphylococcus aureus [13]): 16; Ratio (Staphylococcus aureus [7]): 15 |
| O=C(O)c1cn(C2CC2)c2cc(N3CCN(Cn4nc(-c5ccc(O)cc5)n(-c5ccc(F)cc5)c4=S)CC3)c(F)cc2c1=O |  |  | 0.19 (≈ 0.12 µg/mL) | 0.19 (≈ 0.12 µg/mL) | <=4 | 0.048 (≈ 0.0303 µg/mL) | 1.55 (≈ 0.978 µg/mL) | 0.38 (≈ 0.24 µg/mL) | <=4 | 0.095 (≈ 0.0599 µg/mL) | 0.19 (≈ 0.12 µg/mL) | 0.048 (≈ 0.0303 µg/mL) | <=4 | 0.19 (≈ 0.12 µg/mL) | 0.095 (≈ 0.0599 µg/mL) | 0.024 (≈ 0.0151 µg/mL) | 106 |  | Ratio (Staphylococcus aureus [13]): 16 |
| COc1ccc(-n2c(-c3ccc(O)cc3)nn(CN3CCN(c4cc5c(cc4F)c(=O)c(C(=O)O)cn5C4CC4)CC3)c2=S)cc1 |  |  | 0.093 (≈ 0.0598 µg/mL) | 0.093 (≈ 0.0598 µg/mL) | <=4 | 0.023 (≈ 0.0148 µg/mL) | 1.52 (≈ 0.977 µg/mL) | 0.023 (≈ 0.0148 µg/mL) | <=4 | 0.19 (≈ 0.122 µg/mL) | 0.76 (≈ 0.488 µg/mL) | 0.023 (≈ 0.0148 µg/mL) | <=4 | 0.19 (≈ 0.122 µg/mL) | 0.37 (≈ 0.238 µg/mL) | 0.012 (≈ 0.00771 µg/mL) | 105 |  | Ratio (Pseudomonas aeruginosa [12]): 31 |
| O=C(O)c1cn(C2CC2)c2cc(N3CCNCC3)c(F)cc2c1=O [CIPROFLOXACIN] |  | 80 | 0.36 (≈ 0.119 µg/mL) |  |  | 0.045 (≈ 0.0149 µg/mL) | 5.88 (≈ 1.95 µg/mL) | 0.72 (≈ 0.239 µg/mL) |  | 0.36 (≈ 0.119 µg/mL) | 2.96 (≈ 0.981 µg/mL) | 0.09 (≈ 0.0298 µg/mL) |  | 0.72 (≈ 0.239 µg/mL) | 1.48 (≈ 0.49 µg/mL) | 0.024 (≈ 0.00795 µg/mL) |  |  |  |
